Compound activity: PubChem BioAssay, several laboratories
Rev-erbA mod = modulators of human Rev-erb alpha DNA binding | P20393 | Rev-erbα–FITC-DNA binding, fluorescence polarization, 90 min | activity, % at 10 µM | 0.79% of 370,000 active | AID 1259318;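 active = activity above about 14%, limit read from the data; passing the limit was not always enough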;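 also: 0% = DMSO wells with 35 nM protein and 100% = DMSO wells with 750 nM protein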
MC4R barr agon = activates human MC4R beta-arrestin recruitment; P32245; U2OS MC4R beta-arrestin complementation, luminescence; percent of melanotan II response, DMSO zero; activation, % at 8.9 µM; 0.98% of 360,000 active;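 active = activation above a per-plate cutoff, the mean activation of sample wells on that plate plus 3 SD, cut at about 8% in these data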
NR2E3 ag-1 = NR2E3 (human) agonism; Q9Y5X4; GST-NR2E3/biotin-RetCOR TR-FRET, 1536-well; inhibition of corepressor binding, % at 4.78 µM; 0.12% of 320,000 active; AID 2300;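 active = percent inhibition above the cutoff of mean plus 3 SD of all tested compounds, set per screening campaign, cut at about 20% in these data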;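 also: 0% = DMSO wells and 100% = biotin wells as full block of FRET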
Target sequence (Q9Y5X4 whole entry, looked up): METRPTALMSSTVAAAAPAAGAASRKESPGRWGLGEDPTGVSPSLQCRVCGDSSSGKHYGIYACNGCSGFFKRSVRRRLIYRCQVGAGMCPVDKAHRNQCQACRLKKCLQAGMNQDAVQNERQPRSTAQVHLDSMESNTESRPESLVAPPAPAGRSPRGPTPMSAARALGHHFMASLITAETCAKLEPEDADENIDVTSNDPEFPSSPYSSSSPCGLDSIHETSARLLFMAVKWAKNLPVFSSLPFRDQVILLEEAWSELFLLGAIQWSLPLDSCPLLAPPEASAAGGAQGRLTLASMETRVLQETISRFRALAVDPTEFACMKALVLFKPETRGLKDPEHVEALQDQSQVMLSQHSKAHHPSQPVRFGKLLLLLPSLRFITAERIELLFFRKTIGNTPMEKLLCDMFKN
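System: GST-NR2E3 and biotin-RetCOR proteins; probe or stimulus: 7 nM biotin-RetCOR; doses: compound at 4.8 µM, single dose; schedule: Compound–protein incubation for 5 h at 4 °C; detection: time-resolved FRET; read-out: percent inhibition; controls: biotin wells as high control, 0.6% DMSO wells as low control; format: 1536-well plates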
MC4R antagonist = human MC4R antagonism in cAMP assay. AID 540295. MC4R-expressing cells, MTII-stimulated cAMP, LANCE TR-FRET. 0.48% of 360,000 active. inhibition, % at 6.5 µM;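 active = inhibition above its plate's cutoff, the mean of tested wells on that plate plus 3 SD, cut at about 29% in these data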;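 also: 0% = Melanotan II alone and 100% = Melanotan II plus saturating MCL0020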
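Material: U2OS-MC4R stable cell line | Reagent: Melanotan II challenge after compound preincubation | Doses: One concentration, 6.5 µM nominal | Incubation: 30-min compound preincubation, 1-h Melanotan II challenge, 1-h detection, room temperature | Signal: TR-FRET cAMP assay | Replicates: One well per compound, no replicates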
NR2E3 ag-2 = agonists of human NR2E3 nuclear receptor | AID 602229 | inhibition of corepressor binding, % at 3.98 µM | CHO-S Gal4-NCOR/VP16-NR2E3 two-hybrid, luciferase | 0.35% of 360,000 active | Q9Y5X4;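 active = inhibition above the mean of all tested compounds plus 3 SD, cut at about 70% in these data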;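 also: 0% = DMSO with NR2E3 transfected cells and 100% = cells lacking NR2E3 construct; higher means lower luciferase signal from less NR2E3 corepressor binding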
PG9 Ab binder = PG9 antibody binding by small molecule; TR-FRET gp120-PG9 antibody binding; AID 624416; inhibition, % at 6.7 µM; 0.43% of 360,000 active; in the data active = inhibition above about 8.5%
cAMP nonselect = U2OS forskolin cAMP inhibition counter-screen. inhibition, % at 6.5 µM. parental U2OS, LANCE TR-FRET. shares compounds with MC4R antagonist. 26% of 1,600 active;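 active = mean inhibition over triplicates above the low-control well mean plus 3 SD, set per campaign, cut at about 13% in these data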;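 also: signal is single emission at 671 nm which falls as cellular cAMP rises; 0% = forskolin-stimulated wells and 100% = buffer without forskolin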
MC4R antag conf = human MC4R cAMP antagonism confirmation. shares compounds with MC4R antagonist. MC4R-expressing cells, MTII-stimulated cAMP, TR-FRET. inhibition, % at 6.5 µM. 27% of 1,600 active; in the data active = inhibition above about 29%;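 also: 0% = agonist stimulated wells alone and 100% = agonist stimulated wells plus saturating reference antagonist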
* hit, by the source's call; x = not tested or not shown. Compounds with a hit are over-represented: about 2.7% of the library has one in this group of screens.

SMILES	Rev-erbA mod	MC4R barr agon	NR2E3 ag-1	MC4R antagonist	NR2E3 ag-2	PG9 Ab binder	cAMP nonselect	MC4R antag conf
CC(C)CN(CCCNC(=O)CN1C(=O)COc2ccc(S(=O)(=O)N3CCC(C)CC3)cc21)CC(C)C	-3	-4	1	-1	-37	-2	x	x
CCOC(=O)C1=C(c2ccccc2)NC(=O)NC1c1ccc(OC)c(OC)c1 (centres undefined)	-3	0	-3	33*	5	-1	-1	-7
CS(=O)(=O)N1CCCCC1c1cc(C(=O)Nc2ccc3c(c2)OCO3)no1 (centres undefined)	4	-1	x	-2	-59	-1	x	x
Cc1cc2oc(=O)cc(CN3CCN(S(=O)(=O)/C=C/c4ccccc4)CC3)c2cc1C	-2	-2	5	-1	-32	1	x	x
CC(C)c1ccc(/C=N/N2CCCCC2)cc1	-1	2	-1	3	-15	-2	x	x
CCN(CC)S(=O)(=O)c1cc(C(=O)Nc2nncs2)c(Cl)cc1Cl	0	-2	-6	43*	0	-1	17*	43*
Cc1ccccc1COc1cccc(/C=N/NC(=O)c2nnn(-c3nonc3N)c2C)c1	0	4	-2	32*	-22	3	3	9
O=C(CCOc1ccccc1)Nc1ccccc1[N+](=O)[O-]	-4	0	3	-1	-33	-1	x	x
Cc1[nH]n(-c2ccccc2)c(=O)c1N=Nc1ccc(Cl)cc1	-3	-1	0	6	-29	0	x	x
CCOc1ccc(N2C(=O)C3C(c4ccccc4F)NN(C(=O)c4ccc(C)cc4)C3C2=O)cc1 (centres undefined)	1	1	5	30*	4	0	-4	-19
COC(OC)C12c3ccccc3C(c3ccccc31)C1C(=O)N(c3cccnc3)C(=O)C12 (centres undefined)	3	0	2	8	-32	-2	x	x
O=C(NCCc1csc(-c2ccccc2)n1)c1c(F)cccc1Cl	-4	-2	4	31*	-10	-3	-2	0
COC(=O)C=C1CCC2C3CCC4=CC(=O)C(Br)CC4(C)C3C(=O)CC12C (centres undefined)	0	-1	x	31*	12	0	2	22
CCOC(=O)c1ccc(N2C(=O)CC(N3CCN(Cc4ccccc4)CC3)C2=O)cc1 (centres undefined)	6	1	2	-1	10	1	x	x
COC(=O)CSc1nc2ccccc2nc1SCC(=O)OC	14	1	3	36*	-10	2	6	-4
CCOC(=O)c1sc(NC(=O)CSc2nnc(Cc3ccccc3)o2)c(C#N)c1C	x	0	2	3	-14	x	x	x
CC1CCN(c2nc(-c3cccnc3)nc3scc(-c4ccccc4)c23)CC1	9	1	2	11	-11	1	x	x
CCc1ccc(C(=O)NNc2ccc(F)cc2)cc1	-1	1	2	4	-11	1	x	x
CCOc1ccc2[nH]c(C)cc(=O)c2c1	5	-1	-2	2	6	1	x	x
Cc1cc(C=O)c(C)n1-c1cccc(C(=O)O)c1	-4	0	4	33*	6	1	1	3
O=[N+]([O-])c1ccc2c(c1)C(N1CCN(CCO)CC1)Cc1ccc(F)cc1S2 (centres undefined)	-2	x	x	x	1	1	x	x
OC(COc1ccccc1)CN1CCOCC1 (centres undefined)	-3	-1	-1	30*	-19	-1	0	2
CC(=O)Nc1nc(-c2ccc([N+](=O)[O-])cc2)cs1	-4	0	2	17	-21	0	x	x
COc1ccc(C(C(=O)NC2CCCCC2)N(Cc2cccnc2)C(=O)c2snc(C(N)=O)c2N)cc1 (centres undefined)	-4	-2	9	31*	12	1	-6	-12
